From ChEMBL document CHEMBL3826950, “Design and development of new class of Mycobacterium tuberculosisl-alanine dehydrogenase inhibitors” (Bioorg Med Chem, 2016)
≈ marks a conversion by molar mass, not a printed value. Calls of active or inactive are those of the source. No cut-off for these calls is given here.

Tests used:
[1] = Inhibition of Mycobacterium tuberculosis L-AlaDH assessed as NADH production by spectrophotometric method
In short: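 Oxidative deamination of L-alanine to pyruvate was followed by NADH absorbance at 340 nm at 37 °C. Background was read from reaction mix without enzyme. Compounds were tested across a 25 to 0.5 range to derive IC50.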

[2] = test system: Mycobacterium tuberculosis; experiment: Antibacterial activity against actively replicative Mycobacterium tuberculosis H37Rv measured after 7 days by MABA assay; format: functional; conditions: 168 h
In short: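 Serial two-fold dilutions in 7H9-S were tested against replicating M. tuberculosis H37Rv (ATCC 27294) at 37 °C for 7 days. Alamar blue was then added and plates were incubated overnight. MIC was the lowest concentration that prevented the blue-to-pink colour change.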

[3] = Cytotoxicity against mouse RAW264.7 cells assessed as reduction in cell viability at 25 uM measured after 48 hrs by MTT assay; format: cell-based; conditions: read-out: INH
In short: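 RAW 264.7 cells were grown in RPMI with 10% FBS and penicillin/streptomycin, seeded at about 5000 cells/well on poly-L-lysine, and held 24 h at 37 °C in 5% CO2. Compound exposure lasted 48 h. MTT (0.5 mg/ml) was added for 3 h and formazan was read at 595 nm.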

[4] = test system: Mycobacterium tuberculosis; experiment: Antibacterial activity against nutrient-starved dormant Mycobacterium tuberculosis H37Rv assessed in log reduction in bacterial count at 10 ug/ml measured after 7 days by MPN assay relative to control; format: functional
In short: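 H37Rv was grown in 7H9/OADC, washed, and starved in PBS in sealed bottles at 37 °C for 6 weeks. The starved culture was treated for 7 days at 37 °C, then diluted 10-fold to 10^-6 in 7H9/OADC and plated in triplicate. After 28 days at 37 °C, wells with growth were scored and MPN was calculated (n = 3).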

| SMILES | IC50 [1] | MIC [2] | cytotoxicity at 48 h, 25 µM [3] | Activity [4] | Log reduction in bacterial count [4] |
| --- | --- | --- | --- | --- | --- |
| Cc1ccc2[nH]c(/C(C#N)=C/c3ccc(-c4cc(C(=O)O)cc(C(=O)O)c4)o3)nc2c1 | 15.6 µM |  |  |  |  |
| Cc1cccc(NC(=O)C2CC(C(=O)Nc3cccc(C)n3)N2NC(=O)c2ccncc2)n1 (centres undefined) | 14.6 µM | 3.51 µM (≈ 1.56 µg/mL) | 3.89% |  |  |
| O=C(NN1C(C(=O)Nc2ccc(Br)cc2)CC1C(=O)Nc1ccc(Br)cc1)c1ccncc1 (centres undefined) | > 25 µM | 2.72 µM (≈ 1.56 µg/mL) | 19.7% | inactive |  |
| O=C(NN1C(C(=O)Nc2nc3ccccc3s2)CC1C(=O)Nc1nc2ccccc2s1)c1ccccc1 (centres undefined) | > 25 µM | 5.93 µM (≈ 3.13 µg/mL) | 12.3% | inactive |  |
| O=C(NN1C(C(=O)NCc2ccccc2)CC1C(=O)NCc1ccccc1)c1ccncc1 (centres undefined) | 10.2 µM | 28.2 µM (≈ 12.5 µg/mL) | 49.3% |  |  |
| O=C(NN1C(C(=O)Nc2ccc(Cl)cc2)CC1C(=O)Nc1ccc(Cl)cc1)c1ccncc1 (centres undefined) | 5.56 µM | 51.6 µM (≈ 25 µg/mL) | 32.9% |  |  |
| CO[C@H]1/C=C/O[C@@]2(C)Oc3c(C)c(O)c4c(O)c(c(/C=N/N5CCN(C)CC5)c(O)c4c3C2=O)NC(=O)/C(C)=C\C=C\[C@H](C)[C@H](O)[C@@H](C)[C@@H](O)[C@@H](C)[C@H](OC(C)=O)[C@@H]1C [RIFAMPIN] |  | 0.15 µM (≈ 0.123 µg/mL) |  |  | 2.2 |
| COc1ccc(Nc2nc(Nc3ccc4c(=O)[nH][nH]c(=O)c4c3)c3cccnc3n2)cc1 | 23.3 µM |  |  |  |  |
| O=C(NN1C(C(=O)Nc2ccccc2)CC1C(=O)Nc1ccccc1)c1ccncc1 (centres undefined) | 9.22 µM | 15.1 µM (≈ 6.26 µg/mL) | 19.8% |  | 1.6 |
| COc1c(N2C[C@@H]3CCCN[C@@H]3C2)c(F)cc2c(=O)c(C(=O)O)cn(C3CC3)c12 [MOXIFLOXACIN] |  | 1.24 µM (≈ 0.498 µg/mL) |  |  | 2.8 |
| Cc1ccc(NC(=O)C2CC(C(=O)Nc3ccc(C)cc3C)N2NC(=O)c2ccncc2)c(C)c1 (centres undefined) | 4.38 µM | 13.3 µM (≈ 6.26 µg/mL) | 19.3% |  |  |
| O=C(NN1C(C(=O)NCCc2ccccc2)CC1C(=O)NCCc1ccccc1)c1ccncc1 (centres undefined) | 4.75 µM | 26.5 µM (≈ 12.5 µg/mL) | 42.3% |  |  |
| COc1ccc(NC(=O)C2CC(C(=O)Nc3ccc(OC)cc3OC)N2NC(=O)c2ccncc2)c(OC)c1 (centres undefined) | 11.7 µM | 46.7 µM (≈ 25 µg/mL) | 48.9% |  |  |
| O=C(NN1C(C(=O)Nc2ccc(Cl)c(Cl)c2)CC1C(=O)Nc1ccc(Cl)c(Cl)c1)c1ccncc1 (centres undefined) | 13.7 µM | 1.41 µM (≈ 0.78 µg/mL) | 49.5% |  |  |
| COc1ccc(C(=O)Nc2ccccc2)cc1Nc1nc(Nc2ccccn2)nc2ncccc12 | 22.1 µM |  |  |  |  |
| CC[C@@H](CO)NCCN[C@@H](CC)CO [ETHAMBUTOL] |  | 7.64 µM (≈ 1.56 µg/mL) |  |  |  |
| Cc1cccc(/C=N/NC2=Nc3[nH]c4ccc(C)cc4c3NN2)c1 | 18.2 µM |  |  |  |  |
| O=C(NN1C(C(=O)Nc2ccccn2)CC1C(=O)Nc1ccccn1)c1ccncc1 (centres undefined) | 9.47 µM | 3.74 µM (≈ 1.56 µg/mL) | 7.68% |  |  |
| O=C(NN1C(C(=O)Nc2nc3ccccc3s2)CC1C(=O)Nc1nc2ccccc2s1)c1ccncc1 (centres undefined) | 3.83 µM | 11.8 µM (≈ 6.25 µg/mL) | 34.7% |  | 2 |
| NNC(=O)c1ccncc1 [ISONIAZID] |  | 0.72 µM (≈ 0.0987 µg/mL) |  |  | 1.5 |
| Cc1cccc(C)c1NC(=O)C1CC(C(=O)Nc2c(C)cccc2C)N1NC(=O)c1ccncc1 (centres undefined) | 9.69 µM | 3.31 µM (≈ 1.56 µg/mL) | 26.6% |  |  |
